Laboratory results: PubChem BioAssay
Records with an inconclusive call do not appear. Activity calls are given as the source filed them.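 The calls were made as follows, unless noted: active = inhibition over a set limit, the all-compound mean plus 3 SD, in both replicate runs; inconclusive = over that limit in just one replicate run; inactive = at or under that limit in both runs.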

What was measured:
[1] = S. cerevisiae growth inhibition in permissive medium (OD615), pilot counter-assay for S. cerevisiae lifespan shortening project, permissive growth control (AID 705;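 active = growth inhibition above 25% in both replicates, a cutoff set 3 SD above the mean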); conditions: OD615, 24 h, at 10 µM, stronger effect = higher value
How it was run: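 System: Engineered DeaD yeast | Buffer or medium: SC raffinose/galactose permissive medium | Doses: 10 µM single dose, 0.25% DMSO | Times: 24 h exposure, 30 °C | Measured by: OD615 turbidity read | Read-out: Yeast growth inhibition indicated by reduced 24 h OD615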

[2] = S. cerevisiae growth inhibition in restrictive medium, OD615, pilot screen, restrictive growth control, yeast lifespan reduction project (AID 706;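 active = growth inhibition above a set limit, 3 SD over mean compound inhibition, in both replicates, cut at about 43% in these data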;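 also: modified DeaD lifespan yeast strain shifted to restrictive glucose medium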); conditions: OD615, 48 h, at 10 µM, stronger effect = higher value
How it was run: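 Assay system: engineered S. cerevisiae DeaD strain; Buffer or medium: CSMM-D glucose medium; Dosing: 10 µM compound, 0.25% DMSO; Times: cell pre-growth 4 h, compound exposure 48 h, 30 °C; Detection: absorbance (optical density) measured at 615 nm.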

[3] = doxorubicin toxicity protection in MRP-1 cells – H69AR cells, CellTiter-Glo, duplicate, MRP-1 activator project, pilot screen (AID 807;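 active = viability increase at or above a cutoff of the median across tested compounds plus 3 SD, cut at about 8.5% in these data, passing the limit was not always enough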;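 also: compound pretreatment 18-22 h then 72 h combined with doxorubicin; 0% = doxorubicin alone and 100% = vehicle without doxorubicin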); conditions: H69AR viability with doxorubicin, CellTiter-Glo luminescence; at 10 µM; stronger effect = higher value
[4] = viability of HCT116 without oncogenic beta-catenin – human colon tumor cells, pilot screen (AID 823;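 active = cell viability at or below a set limit in both duplicate runs, the limit being the all-compound median minus 4 SD, cut at about 23% in these data, passing the limit was not always enough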;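 also: 0% = wells killed by 20 µM Hyamine and 100% = untreated DMSO cell wells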); conditions: HCT116 beta-catenin knockout viability, CellTiter-Glo, 60 h; at 10 µM; stronger effect = lower value
[5] = viability of PTEN-null HCT116 cells – cell-based, HCT116 clonal line, CellTiter-Glo, pilot screen (AID 824;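 active = viability at or below 27.92% in each of two runs, the all-compound median minus 4 SD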;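 also: 0% = 20 µM Hyamine control and 100% = vehicle cell control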); conditions: HCT116 PTEN-deleted viability, 60 h, at 10 µM, stronger effect = lower value
[6] = RAM pathway blockade in budding yeast – dse1pr::URA3 reporter, 5-FOA selection, pilot screen (AID 869);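 also: 0% = DMSO wells with no growth and 100% = 10 µM 1-NA-PP1 with full growth; RAM network block rescues cells from 5-FOA so hits raise OD615 growth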; conditions: S. cerevisiae dse1pr::URA3 5-FOA growth, OD615, 2 d; at 10 µM; stronger effect = higher value; strain carries analog-sensitive mutant Cbk1 kinase
[7] = RAM signaling pathway blockade in yeast – S. cerevisiae, Pdr1DBD-CYC8 efflux-inhibited sensitized strain, primary screen (AID 1298;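 active = RAM network inhibition above 8.4% in each of two replicates, 3 SD over the compound average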;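 also: 0% = DMSO untreated cells without growth and 100% = 10 µM 1-NA-PP1 full growth; higher means more yeast growth rescued from 5-FOA killing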); conditions: S. cerevisiae cbk1-as DSE1-URA3 strain, 5-FOA growth OD615, 2 d; at 50 µM; stronger effect = higher value

COCCCN(C(=O)Nc1ccccc1)C(C)c1ccncc1 (stereo not given)
inactive: growth inhibition [1] 2.64% | growth inhibition [2] -0.975% | viability increase [3] -1.88% | viability [4] 101% | viability [5] 94.3% | inhibition [6] 1.18% | RAM network inhibition [7] 3.28%

CCOC(=O)NCc1ccc(CNC(=O)OCC)cc1
inactive: growth inhibition [1] -9.67% | growth inhibition [2] 4.35% | viability increase [3] -1.96% | viability [4] 97.1% | viability [5] 90% | inhibition [6] 0.81% | RAM network inhibition [7] 0.57%

CC1(C)Oc2ccc3ccc(=O)oc3c2-c2cnoc21
inactive: growth inhibition [1] 0.81% | growth inhibition [2] 5.33% | viability increase [3] -0.4% | viability [4] 104% | viability [5] 96.3% | inhibition [6] 1.08% | RAM network inhibition [7] 4.79%

O=C(Nc1ccc2oc(-c3ccccc3)nc2c1)c1ccncc1
inactive: growth inhibition [1] -2.31% | growth inhibition [2] -10.5% | viability increase [3] 2.36% | viability [4] 79.7% | viability [5] 77.9% | inhibition [6] 0.165% | RAM network inhibition [7] 1.62%

CCOC(=O)C1CCN(C(=O)CN(c2ccc(OC)c(OC)c2)S(=O)(=O)c2ccccc2)CC1
inactive: growth inhibition [1] -2.99% | growth inhibition [2] -7.61% | viability increase [3] 0.05% | viability [4] 104% | viability [5] 94.6% | inhibition [6] 1.19% | RAM network inhibition [7] 6.25%

O=C(COC(=O)c1ccccc1Oc1ccccc1)NCc1ccco1
inactive: growth inhibition [1] -7.67% | growth inhibition [2] -3.48% | viability increase [3] -6.02% | viability [4] 61.6% | viability [5] 67.1% | inhibition [6] 2.41% | RAM network inhibition [7] 2.24%

COc1c(C)cc(Br)cc1C(=O)Nc1cccc(-c2nc3ncccc3o2)c1
inactive: growth inhibition [1] -0.485% | growth inhibition [2] 15% | viability increase [3] -4.84% | viability [4] 55.6% | viability [5] 46.5% | inhibition [6] 2.24% | RAM network inhibition [7] 7.82%

O=C(CSc1nnc(-c2ccccn2)n1Cc1ccco1)c1ccc(Cl)cc1
inactive: growth inhibition [1] 1.63% | growth inhibition [2] 23.2% | viability increase [3] -2.56% | viability [4] 85.8% | viability [5] 82% | inhibition [6] 2.6% | RAM network inhibition [7] 4.4%

CCCS(=O)(=O)c1nc(S(=O)(=O)c2ccc(C)cc2)c(N2CCCC2)s1
inactive: growth inhibition [1] -0.655% | growth inhibition [2] 9.56% | viability increase [3] -2.03% | viability [4] 103% | viability [5] 96.3% | inhibition [6] 4.48% | RAM network inhibition [7] 10.2%

CN1/C(=C/C=N/n2cnnc2)C(C)(C)c2ccccc21
inactive: growth inhibition [1] -6.3% | growth inhibition [2] -17.9% | viability increase [3] -0.78% | viability [4] 98% | viability [5] 93.2% | inhibition [6] 0.465% | RAM network inhibition [7] 3.01%

O=C(O)CCCC(=O)N1CCN(c2nc(-c3ccccc3)c3ccccc3n2)CC1
inactive: growth inhibition [1] -9.64% | growth inhibition [2] -6.36% | viability increase [3] -1.22% | viability [4] 102% | viability [5] 93% | inhibition [6] 0.83% | RAM network inhibition [7] 4.79%

COc1cc(C)c(S(=O)(=O)NCc2ccc3c(c2)OCO3)cc1C
inactive: growth inhibition [1] -2.38% | growth inhibition [2] 3% | viability increase [3] 0.6% | viability [4] 106% | viability [5] 102% | inhibition [6] -0.055% | RAM network inhibition [7] -0.06%

CCOC(=O)CSc1nnc(Cc2cc(=O)[nH]c(=O)[nH]2)n1-c1ccc(Cl)cc1
inactive: growth inhibition [1] -16.1% | growth inhibition [2] -1.39% | viability increase [3] 1.33% | viability [4] 101% | viability [5] 100% | inhibition [6] 2.48% | RAM network inhibition [7] 4.03%

O=C1CCCC/C1=C\Nc1ccc(Cl)cn1
inactive: growth inhibition [1] -4.26% | growth inhibition [2] 1.26% | viability increase [3] 1.58% | viability [4] 98.1% | viability [5] 95% | inhibition [6] 2.25% | RAM network inhibition [7] -1.13%

CCOc1ccc(N(C(C)C(=O)Nc2ccc(OC)cc2)S(C)(=O)=O)cc1 (stereo not given)
inactive: growth inhibition [1] -10.2% | growth inhibition [2] -1.65% | viability increase [3] 0.78% | viability [4] 103% | viability [5] 90.2% | inhibition [6] 1% | RAM network inhibition [7] 3.17%

Brc1ccc2c(c1)c1nc3ccccc3nc1n2CCN1CCOCC1
inactive: growth inhibition [1] -11% | growth inhibition [2] -0.14% | viability increase [3] -5.95% | viability [4] 56% | viability [5] 59.4% | inhibition [6] 4.42% | RAM network inhibition [7] 5.58%

CCOc1ccc(NC2c3ccccc3C(=O)N2c2ccc(Cl)cn2)cc1 (stereo not given)
inactive: growth inhibition [1] -14% | growth inhibition [2] -15.6% | viability increase [3] -1.1% | viability [4] 94.2% | viability [5] 94.6% | inhibition [6] 3.93% | RAM network inhibition [7] 3.42%

OCCn1c(SCCOc2ccccc2F)nc2ccccc21
inactive: growth inhibition [1] -4.44% | growth inhibition [2] -1.06% | viability increase [3] -3.24% | viability [4] 91.5% | viability [5] 88.4% | inhibition [6] 2.67% | RAM network inhibition [7] 2.71%

Cc1cc(OCC(=O)C(C)(C)C)c2c(C)c(C)c(=O)oc2c1
inactive: growth inhibition [1] -18.8% | growth inhibition [2] -20.7% | viability increase [3] -6.01% | viability [4] 79.9% | viability [5] 73.8% | inhibition [6] 0.31% | RAM network inhibition [7] 6.85%

O=S(=O)(Nc1ccc2nc(C(F)(F)F)[nH]c2c1)c1ccccc1
inactive: growth inhibition [1] -1.94% | growth inhibition [2] -0.635% | viability increase [3] 0.27% | viability [4] 85.5% | viability [5] 82% | inhibition [6] 0.97% | RAM network inhibition [7] 1.68%
